{
  "source": "ChEMBL document CHEMBL1914438",
  "about": "“Synthesis and biological activity of novel N-cycloalkyl-(cycloalkylaryl)-2-[(3-R-2-oxo-2H-[1,2,4]triazino[2,3-c]quinazoline-6-yl)thio]acetamides” (2011)",
  "key": {"[1]": {"tested_on": "Photobacterium leiognathi", "experiment": "Antibacterial activity against Photobacterium leiognathi Sh1 assessed as inhibition of bacterial luminescence at 0.025 mg/mL after 10 mins by bioluminometry-based chronic action test", "type": "functional", "parameters": "scale not given: the % may be the effect or the level left", "conditions": "in the assay text read “after 16 to 18 hrs” for “after 10 mins”", "method_in_brief": "(§1)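 Chronic (growth plus luminescence) test with P. leiognathi Sh1 at 10^5 cells/mL in chloride solution, compounds added in DMSO. After 10 min at 25 °C, growth medium added at 1:50 and the mix incubated 16–18 h at 30 °C. Luminescence then measured by bioluminometer as % of untreated control. Tetracycline reference.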"}, "Staphylococcus aureus": {"tested_on": "Staphylococcus aureus", "experiment": "Antibacterial activity against Staphylococcus aureus at 1 to 5 mg/mL after 24 hrs by stiff-plate agar-diffusion method", "type": "functional, organism-based", "method_in_brief": "(§2)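 Agar diffusion (stiff plate) with test substances at 5 mg/mL in grooves, allowed to diffuse into nutrient agar; inoculum 10^9 c.f.u./mL; bacteria incubated 24 h at 35 °C. Read-out: inhibition zone diameter (not sensitive 11–15 mm, sensitive 16–25 mm, highly sensitive >25 mm). Vancomycin and oxacillin as standards; three repeats.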"}, "UO-31": {"tested_on": "UO-31", "experiment": "Cytotoxicity against human UO31 cells assessed as cell growth at 10^-5 M after 48 hrs by SRB assay", "type": "functional", "conditions": "UO-31, 48 h, read-out: Activity", "method_in_brief": "(§3)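 NCI human tumor cell line panel from nine cancer types. Each line was inoculated and preincubated 24–48 h, then exposed to a single concentration (10^-5 M) for 48 h. Growth was read by sulforhodamine B protein staining, measured spectrophotometrically. Value reported as percent growth of treated cells relative to untreated controls.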"}, "[2]": {"tested_on": "Photobacterium leiognathi", "experiment": "Antibacterial activity against Photobacterium leiognathi Sh1 assessed as inhibition of bacterial luminescence at 0.025 mg/mL after 10 mins by bioluminometry-based acute action test", "type": "functional", "parameters": "scale not given: the % may be the effect or the level left", "method_in_brief": "(§4)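 Marine P. leiognathi Sh1 (Azov Sea shrimp isolate) diluted in chloride solution to 10^5 cells/mL; compounds suspended in DMSO mixed with 1 mL bacterial suspension. Acute test: 10 min at 25 °C, then bioluminescence measured by bioluminometer as % of compound-free control. Tetracycline reference.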"}, "[3]": {"tested_on": "Photobacterium leiognathi", "experiment": "Antibacterial activity against Photobacterium leiognathi Sh1 assessed as inhibition of bacterial luminescence at 0.1 mg/mL after 10 mins by bioluminometry-based acute action test", "type": "functional", "parameters": "scale not given: the % may be the effect or the level left", "method_in_brief": "as §4"}, "Aspergillus niger": {"tested_on": "Aspergillus niger", "experiment": "Antifungal activity against Aspergillus niger at 1 to 5 mg/mL after 48 to 72 hrs by stiff-plate agar-diffusion method", "type": "functional, organism-based", "method_in_brief": "(§5)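 Fungal plates run by stiff-plate agar diffusion, substances applied to grooves at 5 mg/mL; 10^9 c.f.u./mL cells; incubation 48–72 h at 28–30 °C. Inhibition zone diameter scored (11–15 mm not sensitive, 16–25 mm sensitive, >25 mm highly sensitive). Nystatin standard; experiments done three times.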"}, "HCC 2998": {"tested_on": "HCC 2998", "experiment": "Cytotoxicity against human HCC2998 cells assessed as cell growth at 10^-5 M after 48 hrs by SRB assay", "type": "functional", "conditions": "HCC 2998, 48 h, read-out: Activity", "method_in_brief": "(§6)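 NCI 60-cell-line one-dose primary screen: cells inoculated and preincubated 24–48 h, then test agent added at a single 10^-5 M concentration for a further 48 h. Endpoint is sulforhodamine B protein staining read spectrophotometrically. Reported as percent growth relative to untreated control cells.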"}, "[4]": {"tested_on": "Photobacterium leiognathi", "experiment": "Antibacterial activity against Photobacterium leiognathi Sh1 assessed as inhibition of bacterial luminescence at 0.25 mg/mL after 10 mins by bioluminometry-based acute action test", "type": "functional", "parameters": "scale not given: the % may be the effect or the level left", "method_in_brief": "as §4"}, "[5]": {"tested_on": "Photobacterium leiognathi", "experiment": "Antibacterial activity against Photobacterium leiognathi Sh1 assessed as inhibition of bacterial luminescence at 0.25 mg/mL after 10 mins by bioluminometry-based chronic action test", "type": "functional", "parameters": "scale not given: the % may be the effect or the level left", "conditions": "in the assay text read “after 16 to 18 hrs” for “after 10 mins”", "method_in_brief": "as §1"}, "CCRF-CEM": {"tested_on": "CCRF-CEM", "experiment": "Cytotoxicity against human CCRF-CEM cells assessed as cell growth at 10^-5 M after 48 hrs by SRB assay", "type": "functional", "conditions": "read-out: Activity", "method_in_brief": "as §6"}, "[6]": {"tested_on": "Photobacterium leiognathi", "experiment": "Antibacterial activity against Photobacterium leiognathi Sh1 at 0.1 to 0.25 ug/mL", "type": "functional, organism-based"}, "Yamadazyma tenuis": {"tested_on": "Yamadazyma tenuis", "experiment": "Antifungal activity against Candida tenuis at 1 to 5 mg/mL after 48 to 72 hrs by stiff-plate agar-diffusion method", "type": "functional, organism-based", "method_in_brief": "as §5"}, "SK-MEL-5": {"tested_on": "SK-MEL-5", "experiment": "Cytotoxicity against human SK-MEL-5 cells assessed as cell growth at 10^-5 M after 48 hrs by SRB assay", "type": "functional", "conditions": "SK-MEL-5, 48 h, read-out: Activity", "method_in_brief": "as §3"}, "Escherichia coli": {"tested_on": "Escherichia coli", "experiment": "Antibacterial activity against Escherichia coli at 1 to 5 mg/mL after 24 hrs by stiff-plate agar-diffusion method", "type": "functional, organism-based", "method_in_brief": "as §2"}, "LOX IMVI": {"tested_on": "LOX IMVI", "experiment": "Cytotoxicity against human LOXIMVI cells assessed as cell growth at 10^-5 M after 48 hrs by SRB assay", "type": "functional", "conditions": "read-out: Activity", "method_in_brief": "as §6"}, "PC-3": {"tested_on": "PC-3", "experiment": "Cytotoxicity against human PC3 cells assessed as cell growth at 10^-5 M after 48 hrs by SRB assay", "type": "functional", "conditions": "PC-3, 48 h, read-out: Activity", "method_in_brief": "as §3"}, "SNB-75": {"tested_on": "SNB-75", "experiment": "Cytotoxicity against human SNB75 cells assessed as cell growth at 10^-5 M after 48 hrs by SRB assay", "type": "functional", "conditions": "SNB-75, 48 h, read-out: Activity", "method_in_brief": "as §3"}, "MDA-MB-231": {"tested_on": "MDA-MB-231", "experiment": "Cytotoxicity against human MDA-MB-231 cells assessed as cell growth at 10^-5 M after 48 hrs by SRB assay", "type": "functional", "conditions": "MDA-MB-231, 48 h, read-out: Activity", "method_in_brief": "as §6"}, "[7]": {"tested_on": "Photobacterium leiognathi", "experiment": "Antibacterial activity against Photobacterium leiognathi Sh1 assessed as inhibition of bacterial luminescence at 0.1 mg/mL after 10 mins by bioluminometry-based chronic action test", "type": "functional", "parameters": "scale not given: the % may be the effect or the level left", "conditions": "in the assay text read “after 16 to 18 hrs” for “after 10 mins”", "method_in_brief": "as §1"}, "MOLT-4": {"tested_on": "MOLT-4", "experiment": "Cytotoxicity against human MOLT4 cells assessed as cell growth at 10^-5 M after 48 hrs by SRB assay", "type": "functional", "conditions": "MOLT-4, 48 h, read-out: Activity", "method_in_brief": "as §3"}, "SR": {"tested_on": "SR", "experiment": "Cytotoxicity against human SR cells assessed as cell growth at 10^-5 M after 48 hrs by SRB assay", "type": "functional", "conditions": "read-out: Activity", "method_in_brief": "as §3"}, "CAKI-1": {"tested_on": "CAKI-1", "experiment": "Cytotoxicity against human Caki1 cells assessed as cell growth at 10^-5 M after 48 hrs by SRB assay", "type": "functional", "conditions": "CAKI-1, 48 h, read-out: Activity", "method_in_brief": "as §6"}, "HL-60(TB)": {"tested_on": "HL-60(TB)", "experiment": "Cytotoxicity against human HL-60(TB) cells assessed as cell growth at 10^-5 M after 48 hrs by SRB assay", "type": "functional", "conditions": "HL-60, 48 h, read-out: Activity", "method_in_brief": "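NCI one-dose primary screen on the 60-line human tumour panel. Cells were inoculated and preincubated 24–48 h. Compound was added at 10^-5 M with 48 h continuous exposure. Sulforhodamine B protein staining was read spectrophotometrically. Results are percent growth relative to untreated control cells.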"}, "A549": {"tested_on": "A549", "experiment": "Cytotoxicity against human A549 cells assessed as cell growth at 10^-5 M after 48 hrs by SRB assay", "type": "functional", "conditions": "A549, 48 h, read-out: Activity", "method_in_brief": "as §6"}, "NCI-H522": {"tested_on": "NCI-H522", "experiment": "Cytotoxicity against human NCI-H522 cells assessed as cell growth at 10^-5 M after 48 hrs by SRB assay", "type": "functional", "conditions": "NCI-H522, 48 h, read-out: Activity", "method_in_brief": "as §3"}, "Mycobacterium": {"tested_on": "Mycobacterium", "experiment": "Antibacterial activity against Mycobacterium luteum at 1 to 5 mg/mL after 24 hrs by stiff-plate agar-diffusion method", "type": "functional, organism-based", "method_in_brief": "as §2"}, "K562": {"tested_on": "K562", "experiment": "Cytotoxicity against human K562 cells assessed as cell growth at 10^-5 M after 48 hrs by SRB assay", "type": "functional", "conditions": "K562, 48 h, read-out: Activity", "method_in_brief": "as §6"}},
  "note": "Activity calls are given as the source filed them. No cut-off for these calls is given here.",
  "data": [
    {"smiles": "COc1ccc(-c2nn3c(SCC(=O)O)nc4ccccc4c3nc2=O)cc1", "values": [
      {"measurement": "Activity", "setting": "[1]", "value": 88.9, "unit": "%"},
      {"measurement": "Activity", "setting": "Staphylococcus aureus", "value": "inactive"},
      {"measurement": "growth at 10 µM", "setting": "UO-31", "value": 91.6, "unit": "%"},
      {"measurement": "Activity", "setting": "[2]", "value": 105, "unit": "%"},
      {"measurement": "Activity", "setting": "[3]", "value": 80, "unit": "%"},
      {"measurement": "Activity", "setting": "Aspergillus niger", "value": "inactive"},
      {"measurement": "growth at 10 µM", "setting": "HCC 2998", "value": 94.7, "unit": "%"},
      {"measurement": "Activity", "setting": "[4]", "value": 0, "unit": "%"},
      {"measurement": "Activity", "setting": "[5]", "value": 45, "unit": "%"},
      {"measurement": "growth at 10 µM", "setting": "CCRF-CEM", "value": 90.7, "unit": "%"},
      {"measurement": "Activity", "setting": "[6]", "value": "inactive"},
      {"measurement": "Activity", "setting": "Yamadazyma tenuis", "value": "inactive"},
      {"measurement": "growth at 10 µM", "setting": "SK-MEL-5", "value": 95.4, "unit": "%"},
      {"measurement": "Activity", "setting": "Escherichia coli", "value": "inactive"},
      {"measurement": "growth at 10 µM", "setting": "LOX IMVI", "value": 86.9, "unit": "%"},
      {"measurement": "growth at 10 µM", "setting": "PC-3", "value": 91.7, "unit": "%"},
      {"measurement": "growth at 10 µM", "setting": "SNB-75", "value": 93.9, "unit": "%"},
      {"measurement": "growth at 10 µM", "setting": "MDA-MB-231", "value": 89.9, "unit": "%"},
      {"measurement": "Activity", "setting": "[7]", "value": 191.5, "unit": "%"},
      {"measurement": "growth at 10 µM", "setting": "MOLT-4", "value": 84.8, "unit": "%"},
      {"measurement": "growth at 10 µM", "setting": "SR", "value": 65.8, "unit": "%"},
      {"measurement": "growth at 10 µM", "setting": "CAKI-1", "value": 91.4, "unit": "%"},
      {"measurement": "growth at 10 µM", "setting": "HL-60(TB)", "value": 63.5, "unit": "%"},
      {"measurement": "growth at 10 µM", "setting": "A549", "value": 95.9, "unit": "%"},
      {"measurement": "growth at 10 µM", "setting": "NCI-H522", "value": 94.9, "unit": "%"},
      {"measurement": "Activity", "setting": "Mycobacterium", "value": "inactive"},
      {"measurement": "growth at 10 µM", "setting": "K562", "value": 80.9, "unit": "%"}
    ]}
  ]
}
